# Source: ChEMBL document CHEMBL1811802, “Synthesis and significant cytostatic activity of 7-hetaryl-7-deazaadenosines” (J Med Chem, 2011)
# Legend:
# HCT-116 = assay: Cytostatic activity against human HCT116 cells after 5 days by SRB assay; format: functional; settings: HCT-116, 120 h
# Summary of the method: (§1)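 Cells seeded per line density, overnight at 37 °C; day-zero plate TCA-fixed. 5-fold serial dilutions added, 5-day incubation; TCA fixation, 0.057% SRB in 1% acetic acid 30 min, dye dissolved in 10 mM Tris pH 10.5, A500. Growth relative to day-zero and untreated; GIC50 from sigmoidal dose–response fit; mean of two independent experiments.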
# PC-3 = assay: Cytostatic activity against human PC3 cells after 5 days by SRB assay; format: functional; settings: PC-3, 120 h; summary of the method: as §1
# [1] = Cytostatic activity against human Hs578 cells after 5 days by SRB assay; format: functional; settings: Hs578, 120 h; summary of the method: as §1
# CCRF-CEM = assay: Cytotoxicity against human CCRF-CEM cells after 3 days by XTT assay; format: functional, cell-based; settings: 72 h
# Summary of the method: (§2)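 Suspension-grown cell lines, 3-day compound incubation; viability read by XTT metabolic assay; IC50 averaged from four independent experiments.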
# A549 = assay: Cytostatic activity against human A549 cells after 5 days by SRB assay; format: functional; settings: A549, 120 h; summary of the method: as §1
# HCT-15 = assay: Cytostatic activity against human HCT15 cells after 5 days by SRB assay; format: functional; settings: HCT-15, 120 h; summary of the method: as §1
# DU-145 = assay: Cytostatic activity against human DU145 cells after 5 days by SRB assay; format: functional; settings: DU-145, 120 h; summary of the method: as §1
# MT4 = assay: Cytostatic activity against human MT4 cells after 5 days by SRB assay; format: functional; settings: MT4, 120 h
# [2] = Cytotoxicity against human HeLaS3 cells after 3 days by XTT assay; format: functional, cell-based; settings: HeLa S3, 72 h; summary of the method: as §2
# Adenosine kinase = Adenosine kinase (Homo sapiens, UniProt P55263); assay: Inhibition of human ADK using [3H]-adenosine by scintillation counting
# Sequence of Adenosine kinase (P55263 whole entry): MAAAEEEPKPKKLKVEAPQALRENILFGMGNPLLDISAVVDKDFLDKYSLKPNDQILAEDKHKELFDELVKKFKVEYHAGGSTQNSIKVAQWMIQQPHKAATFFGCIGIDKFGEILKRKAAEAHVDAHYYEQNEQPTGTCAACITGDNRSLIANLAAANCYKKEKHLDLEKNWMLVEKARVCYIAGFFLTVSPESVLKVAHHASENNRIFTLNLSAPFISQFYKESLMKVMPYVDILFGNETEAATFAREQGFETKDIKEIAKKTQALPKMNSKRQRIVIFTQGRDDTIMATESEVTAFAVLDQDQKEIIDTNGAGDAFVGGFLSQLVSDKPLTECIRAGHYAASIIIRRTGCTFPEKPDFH
# HL-60 = assay: Cytotoxicity against human HL60 cells after 3 days by XTT assay; format: functional, cell-based; settings: HL-60, 72 h; summary of the method: as §2
# NCI-H23 = assay: Cytostatic activity against human NCI-H23 cells after 5 days by SRB assay; format: functional; settings: NCI-H23, 120 h; summary of the method: as §1
# BT-549 = assay: Cytostatic activity against human BT549 cells after 5 days by SRB assay; format: functional; settings: BT-549, 120 h; summary of the method: as §1
# [3] = Inhibition of RNA polymerase 2 in human HeLaScribe nuclear extracts after 1 hr
# Summary of the method: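 HeLaScribe nuclear extract transcription with CMV(+) template DNA, 3 mM MgCl2, 400 μM CTP/GTP/UTP, 25 μM [33P]ATP. Inhibitor preincubated 5 min at 30 °C, then 1 h at 30 °C. Products run on 6% urea–polyacrylamide gel; full-length transcript quantified; IC50 is 50% product decrease.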
Compound,GI50 (HCT-116),GI50 (PC-3),GI50 [1],IC50 (CCRF-CEM),GI50 (A549),GI50 (HCT-15),GI50 (DU-145),GI50 (MT4),IC50 [2],IC50 (Adenosine kinase),IC50 (HL-60),GI50 (NCI-H23),GI50 (BT-549),IC50 ([3]; read-out: IC50),IC50 [3]
COc1ccc(-c2cn([C@@H]3O[C@H](CO)[C@@H](O)[C@H]3O)c3ncnc(N)c23)cc1,633 nM,1110 nM,811 nM,> 10000 nM,701 nM,544 nM,152 nM,4300 nM,> 10000 nM,> 2000 nM,> 10000 nM,856 nM,,,
Nc1nc(Cl)nc2c1ncn2[C@@H]1O[C@H](CO)[C@@H](O)[C@@H]1F [CLOFARABINE],106 nM,63 nM,1240 nM,,86 nM,180 nM,125 nM,51 nM,,,,40 nM,65 nM,,
Nc1ncnc2c1c(-c1ccc[nH]1)cn2[C@@H]1O[C@H](CO)[C@@H](O)[C@H]1O,65.2 nM,87.8 nM,113 nM,160 nM,160 nM,,,,1040 nM,,2040 nM,333 nM,129 nM,,
Nc1ncnc2c1c(-c1ccco1)cn2[C@@H]1O[C@H](CO)[C@@H](O)[C@H]1O,48 nM,4 nM,17 nM,100 nM,35 nM,3 nM,19 nM,86 nM,50 nM,> 2000 nM,11600 nM,294 nM,,,
CSc1ccc(-c2cn([C@@H]3O[C@H](CO)[C@@H](O)[C@H]3O)c3ncnc(N)c23)cc1,1290 nM,,1970 nM,> 10000 nM,,,1870 nM,4400 nM,> 10000 nM,> 10000 nM,> 10000 nM,390 nM,,,
Nc1ncnc2c1c(-c1cc[nH]n1)cn2[C@@H]1O[C@H](CO)[C@@H](O)[C@H]1O,18 nM,15 nM,8 nM,130 nM,,,,18 nM,690 nM,> 10000 nM,> 20000 nM,35 nM,,,
Nc1ncnc2c1c(-c1ccoc1)cn2[C@@H]1O[C@H](COP(=O)(O)OP(=O)(O)OP(=O)(O)O)[C@@H](O)[C@H]1O,,,,,,,,,,,,,,> 400000 nM,
CC[C@H](C)[C@@H]1NC(=O)CNC(=O)[C@@H]2Cc3c([nH]c4cc(O)ccc34)[S+]([O-])C[C@@H](NC(=O)CNC1=O)C(=O)N[C@@H](CC(N)=O)C(=O)N1C[C@H](O)C[C@H]1C(=O)N[C@@H]([C@@H](C)[C@@H](O)CO)C(=O)N2 (stereo partly drawn) [alpha-Amanitin],,,,,,,,,,,,,,,2.2 ng/mL
Nc1ncnc2c1c(-c1cccs1)cn2[C@@H]1O[C@H](COP(=O)(O)OP(=O)(O)OP(=O)(O)O)[C@@H](O)[C@H]1O,,,,,,,,,,,,,,54000 nM,
Nc1ncnc2c1c(-c1ccc3ccccc3c1)cn2[C@@H]1O[C@H](CO)[C@@H](O)[C@H]1O,5670 nM,,2160 nM,> 10000 nM,,,1050 nM,,> 10000 nM,> 5000 nM,> 10000 nM,5350 nM,,,
